Values after ≈ are worked out from the molar mass of the structure shown. Active and inactive are the calls of the source. No cut-off for these calls is given here.
How the values were obtained:
Micrococcus luteus = assay: Antibacterial activity against Micrococcus luteus NRRL B-1018 assessed as inhibition of bacterial growth incubated for 16 hrs by broth micro dilution analysis; format: functional
Outline: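 Broth microdilution in LB, triplicate. Overnight culture diluted 5000-fold; 100 μL added to 100 μL LB holding 2-fold serial dilutions, final 128 to 0.5 μg/mL. Rifampicin control. Static incubation at 37 °C for 16 h. MIC taken as the lowest concentration with no visible growth.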

[1] = tested on: Mycolicibacterium smegmatis; assay: Antibacterial activity against Mycobacterium smegmatis mc2 155 assessed as bacterial growth inhibition incubated for 48 hrs Alamar blue staining based assay; format: functional
Outline: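 Culture grown 48 h at 37 °C, shaken in 7H9 with 0.2% glucose, 0.2% glycerol and 0.05% tyloxapol, then diluted to OD600 0.005. Added 1:1 to 2-fold serial dilutions, final 128 to 0.5 μg/mL. Rifampicin control. Static 48 h at 37 °C, then Alamar Blue for 24 h more. Wells staying blue by eye counted as inhibitory.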

[2] = tested on: Mycobacterium tuberculosis; assay: Antimycobacterial activity against Mycobacterium tuberculosis H37Rv assessed as bacterial growth inhibition incubated for 6 days by Alamar blue staining based assay; format: functional; conditions: 144 h, time 6 day
Outline: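 Strains passaged at 37 °C in 7H9 with OADC, 0.2% glycerol and 0.02% tyloxapol to OD600 0.5–0.7, then diluted to OD600 0.005. Final test range 5 to 0.009 μg/mL. Rifampicin control. Incubated 6 days at 37 °C with 5% CO2. Tween 80 and Alamar Blue then added for 24 h. Absorbance read at 570 nm, normalized to 600 nm.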

[3] = molecular target: ATP-dependent Clp protease ATP-binding subunit ClpC1 (Mycobacterium tuberculosis) (UniProt P9WPC9); assay: Induction of Mycobacterium tuberculosis H37Rv CIpc1 ATPase activity expressed in Escherichia coli BL21 (DE3) cells at 10 uM incubated for 1 hr by Biomol Green Reagent based assay
Chain of ATP-dependent Clp protease ATP-binding subunit ClpC1 (Mycobacterium tuberculosis) (P9WPC9 whole entry): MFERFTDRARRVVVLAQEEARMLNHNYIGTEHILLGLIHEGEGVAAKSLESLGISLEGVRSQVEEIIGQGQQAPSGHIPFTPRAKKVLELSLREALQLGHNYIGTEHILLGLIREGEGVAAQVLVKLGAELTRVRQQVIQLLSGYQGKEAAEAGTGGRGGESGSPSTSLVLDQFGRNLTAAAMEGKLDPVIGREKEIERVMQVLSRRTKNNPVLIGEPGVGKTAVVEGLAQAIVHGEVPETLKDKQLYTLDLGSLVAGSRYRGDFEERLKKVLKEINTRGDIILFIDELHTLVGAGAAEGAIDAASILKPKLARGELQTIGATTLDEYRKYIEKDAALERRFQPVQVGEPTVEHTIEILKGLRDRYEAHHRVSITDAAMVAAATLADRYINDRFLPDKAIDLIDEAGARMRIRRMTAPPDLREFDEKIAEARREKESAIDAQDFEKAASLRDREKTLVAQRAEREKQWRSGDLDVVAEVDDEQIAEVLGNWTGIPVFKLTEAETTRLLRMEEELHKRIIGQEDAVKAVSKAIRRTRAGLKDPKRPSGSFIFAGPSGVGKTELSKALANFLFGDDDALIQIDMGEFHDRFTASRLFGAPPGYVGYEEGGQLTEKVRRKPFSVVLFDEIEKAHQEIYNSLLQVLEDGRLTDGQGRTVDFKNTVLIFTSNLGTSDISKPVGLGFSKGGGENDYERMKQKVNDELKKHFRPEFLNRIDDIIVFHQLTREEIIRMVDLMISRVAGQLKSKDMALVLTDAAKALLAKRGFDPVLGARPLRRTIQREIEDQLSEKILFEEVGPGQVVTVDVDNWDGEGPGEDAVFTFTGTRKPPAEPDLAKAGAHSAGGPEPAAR
Outline: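 His-tagged ClpC1, cloned from H37Rv DNA into pET28c and purified by Ni-NTA. Assay in 100 mM Tris, 200 mM KCl, 8 mM MgCl2, pH 7.5, with 1 μM ClpC1 and 100 μM ATP. Compound in DMSO at 0.1, 1.0 and 10 μM final. Incubated 1 h at 37 °C. Released phosphate detected with BIOMOL Green at OD620. Three independent experiments.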

[4] = tested on: Mycobacterium tuberculosis; assay: Induction of Mycobacterium tuberculosis CIpc1/P1/P2 proteolytic activity at 0.1 to 10 uM incubated upto 45 mins by FITC-casein fluorescence based assay; conditions: dose 0.1-10 µM
Outline: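 FITC-casein 0.3 μM degraded by 1 μM ClpC1 with 2 μM ClpP1/P2 and 2 mM ATP. Buffer 100 mM Tris, 200 mM KCl, 8 mM MgCl2, pH 7.5. Compound in DMSO at 0.1, 1.0 and 10 μM. Change in fluorescence tracked relative to initial, which was set to 100. Triplicate.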

Molecule C=CC(C)(C)n1cc(C(O)C2NC(=O)[C@H](C(C)C)NC(=O)[C@H](CC(C)C)N(C)C(=O)[C@H](C(C)C)NC(=O)C(C(OC)c3ccccc3)NC(=O)[C@H](C(C)C)NC(=O)C(CC(C)CO)N(C)C2=O)c2ccccc21 (stereo not given in full) has an MIC (Micrococcus luteus) of 8 µg/mL (≈ 7.88 µM), an MIC [1] of 16 µg/mL (≈ 15.8 µM) and an MIC [2] of 0.16 µg/mL (≈ 0.158 µM). The Activity [3] was “Active” and the Activity [4] was “Active”.
